Screening data deposited in PubChem BioAssay by several laboratories.
STAT1 activator = activators of IFN-gamma induced STAT1 signaling; NIH 3T3 STAT1-luciferase reporter, luminescence; 100% = IFN-gamma alone, no compound; activation (% of control), % at 5.5 µM; hit rate 2.6% among 200,000;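 active = activation above the screen-wide mean activation plus 3 SD, cut at about 130% in these data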;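 note: raw ratio to IFN-gamma control signal so 100% means no change and 0% no light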
NF-kB expr up = raises NF-kB expression in human neuronal cells; NF-kB reporter expression; active compounds read high; fold change at 12.5 µM; hit rate 1.6% among 190,000; in the data active = fold change above about 3.3
STAT3 act = increases IL-6 driven STAT3 reporter signal; hit rate 0.91% among 190,000; U3A cells, IL-6 STAT3-luciferase reporter, luminescence; 100% = signal with IL-6 EC80 alone; activation (% of control), % at 5.6 µM; AID 871;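 active = activation above the screen-wide mean of compound activation plus 3 SD, cut at about 130% in these data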;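 note: 0% = background luminescence of wells with medium and substrate only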
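Test system: STAT3-luciferase reporter U3A cells; Detection: reporter luminescence signal; Times: 1 h compound pre-exposure, 6 h IL-6 stimulation, 37 °C; Benchmarks: IL-6-only high control; Also added: IL-6 stimulus at 33 ng/mL final.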
Pf gametocyte = kills late stage P. falciparum gametocytes; P. falciparum stage V gametocytes, ATP luminescence, 24 h; inhibition, % at 10.9 µM; hit rate 0.065% among 150,000; AID 743093;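 active = inhibition above the mean plus 3 SD of compounds within the control limits, set per campaign, cut at about 38% in these data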;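 note: 0% = DMSO wells and 100% = medium only without gametocytes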
STAT1 inh = inhibitors of IFN-gamma induced STAT1 signaling. NIH 3T3 STAT1-luciferase reporter, luminescence. inhibition, % at 5.5 µM. hit rate 0.35% among 200,000;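 active = inhibition above a set limit, the mean inhibition across all tested compounds plus 3 SD, cut at about 34% in these data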;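 note: 0% = IFN-gamma with DMSO and 100% = IFN-gamma with 300 µM nifuroxazide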
APP 5'UTR act = activates APP 5'UTR luciferase reporter. activation, % at 2 µM. hit rate 1% among 190,000. SH-SY5Y APP 5'UTR luciferase reporter, luminescence; zero percent = DMSO vehicle wells;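 active = activation above a set limit, based on mean plus 3 SD of controls, cut at about 140% in these data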
Active calls of the source: *; / = no result shown. Sampled rows, rich in hits. Any-hit rate of the full collection: about 3.9%.

SMILES | STAT1 activator | NF-kB expr up | STAT3 act | Pf gametocyte | STAT1 inh | APP 5'UTR act
CN(C)/C=C1/N=C(c2ccccc2)OC1=O | 106 | 1.4 | 86 | / | -7 | -6
COc1ccc(CC(=O)Nc2ccc(N3CCOCC3)cc2)cc1S(=O)(=O)N1CCOCC1 | / | / | / | 7 | / | /
COc1cnn(-c2ccc(C)cc2)c(=O)c1Cl | 141* | 2 | 97 | -1 | -43 | 24
NNc1ccc(Cl)c(C(=O)O)c1 | / | / | / | -3 | / | /
Cc1cc(C)n(-c2ccc(C(=O)OCC(=O)Nc3ccccc3[N+](=O)[O-])cc2)n1 | 98 | 0.98 | 110 | -34 | 2 | 2
CC(=O)N1N=C(c2ccc(Cl)cc2)OC1c1ccc(C(C)C)cc1 (stereo not given) | 133* | 1.6 | 123 | 19 | -36 | -10
O=C(N/N=C/c1cccnc1)c1ccccc1OCc1cccc(Br)c1 | 106 | 1 | 103 | -14 | -7 | -20
CC1Cc2ccccc2N1C(=O)CN1CCC(C(N)=O)CC1 (stereo not given) | 101 | 1.1 | 111 | -9 | -3 | -15
O=C(OCc1c(-c2ccccc2)ncc2ccccc12)c1cccc(Br)c1 | / | / | / | -14 | / | /
N#C/C(=C/c1ccc(N2CCCCC2)cc1)c1cccc(F)c1 | 115 | 1.1 | 103 | -19 | -17 | 81
O=C(Nc1ccccc1)c1ccn[nH]1 | 138* | 3.4* | 97 | / | -42 | 80
COc1ccc2oc(=O)c(-c3csc(Nc4ccc(O)cc4)n3)cc2c1 | 116 | 3.6* | 88 | -14 | -17 | -7
O=C(Oc1ccc2ccc(=O)oc2c1)N1CCOCC1 | 97 | 1.2 | 97 | / | 3 | -1
CCCCCCNC(=O)c1c(N)n(/N=C/c2ccco2)c2nc3ccccc3nc12 | 135* | / | 108 | / | -38 | -6
COC(=O)c1ccc(N2CCN(CC(=O)c3ccc(C)cc3)CC2)c([N+](=O)[O-])c1 | / | / | / | 7 | / | /
O=C(/C=C/Nc1ccc([N+](=O)[O-])cc1Br)c1cccc2ccccc12 | 96 | 1.7 | 109 | 8 | 5 | 149*
O=S(=O)(c1ccc(F)cc1)c1snnc1-c1ccccc1 | 82 | 0.99 | 90 | -14 | 17 | -93
CC(=O)c1cccc(NC(=O)c2csc3c2CCCCC3)c1 | 116 | 1.1 | 85 | -12 | -18 | -20
Clc1ccc(-n2ncc3c(NCc4ccco4)ncnc32)cc1 | 150* | 2.7 | 95 | 17 | -55 | 128
Cc1nn(-c2ccc3ccccc3c2)c(=O)c2ccccc12 | 149* | 3.2 | 124 | / | -55 | 142*
O=S(=O)(Cc1cc(-c2ccc(Cl)cc2)no1)c1ccccc1 | 135* | 2.1 | 93 | -29 | -38 | 44
Nc1ccc(SCC(=O)Nc2cccc([N+](=O)[O-])c2)cc1 | 108 | 1.1 | 108 | -31 | -10 | 11
CCS/C(N)=N/N=C/c1cc(C)ccc1O | 132* | 13* | 103 | / | -35 | 160*
Cc1ccc(C(=O)/C=C/Nc2cccc(O)c2)cc1 | 92 | 13* | 24 | / | 7 | 138*
COc1ccc2c(c1OC)C(=O)N1c3ccccc3C(=O)N(c3ccccc3)C21 (stereo not given) | 51 | 0.28 | 61 | / | 53* | -8
SMILES | STAT1 activator | NF-kB expr up | STAT3 act | Pf gametocyte | STAT1 inh | APP 5'UTR act
COc1ccc(C(=O)Nn2c(CCC(=O)O)ccc2-c2ccc(C)cc2)cc1OC | 109 | 1 | 104 | -14 | -11 | -9
Cc1nc(N/N=C/c2ccccn2)sc1C | 29 | 1.1 | 25 | -29 | 80* | -5
CCCCN1C(=O)C2(OCCCO2)c2cccc(C)c21 | / | / | / | 8 | / | /
O=c1cc(-c2ccco2)oc2ccc(Cl)cc12 | 108 | 1.6 | 90 | / | -9 | -5
Nc1ccc(C#Cc2ccccc2)cc1 | 130* | 1.5 | 89 | 17 | -34 | 7
CCCOc1ccc(/C=N/Nc2ccccn2)cc1OC | 148* | 2.4 | 101 | -1 | -51 | 118
O=C(Nc1ccc2c(c1)oc1ccccc12)N1CCOCC1 | 140* | 3.8* | 108 | / | -44 | 74
COc1cc(OC)cc(-c2cc3nc(C)c(CCC(=O)NC(C)CCc4ccco4)c(C)n3n2)c1 (stereo not given) | 101 | 0.32 | 101 | 1 | -1 | -4
Cn1nc(-c2ccccn2)nc2c(=O)n(C)c(=O)nc1-2 | / | / | / | 1 | / | -59
Cc1ccc2c(c1)N=C(c1ccccc1)CC(C(Cl)Cl)=N2 | / | / | / | 5 | / | /
c1ccc(-c2nc3cc4ccccc4cc3[nH]2)nc1 | 60 | 2.8 | 28 | -5 | 44* | 157*
Cn1nc(C(F)(F)F)c2cc(C(=O)Nc3ccc(F)c(Cl)c3)sc21 | / | / | / | 7 | / | /
Cc1cccn2cc(COc3cccc([N+](=O)[O-])c3)nc12 | 106 | 1.4 | 87 | -12 | -7 | 22
Cc1cc(=O)n2[nH]c(-c3ccc(C(C)(C)C)cc3)cc2n1 | 106 | 5.1* | 92 | 11 | -6 | 16
CCN(C(=O)[C@@H]1CCCN1C(=O)c1cccs1)c1nc2cc(Cl)ccc2s1 | 95 | 1.1 | 101 | -19 | 6 | 9
Cc1cccc(NCc2ccc(O)c3ncccc23)c1C | 96 | 1.1 | 106 | -4 | 3 | 7
O=C(N(c1ccccc1)c1ccccc1)N(c1ccccc1)c1ccccc1 | / | / | / | -13 | / | /
CCCC(=O)c1ccc(N2CCCCC2)c(F)c1 | 130* | 1.8 | 102 | / | -34 | 51
Cc1cccc(NC(=O)/C=C/c2cccs2)n1 | 149* | 5* | 79 | -23 | -54 | 170*
O=C(Oc1ccc(-c2cnc3ccccc3n2)cc1)c1ccc(Br)o1 | 135* | 2.9 | 98 | -3 | -38 | 113
O=C(Nc1ccccn1)c1csc2c1CCCC2 | 137* | 3.9* | 100 | 7 | -43 | 133
O=C(Nc1ccc(F)c(Cl)c1)C1CC2CCC1C2 (stereo not given) | / | / | / | -7 | / | /
Cc1cc2c(nc1C)CCCN2C[C@@H](C)O/N=C1/[C@H]2CCn3c(=O)n(-c4ccccc4)c(=O)n3[C@H]2[C@H](O)[C@@H]2O[C@H]12 | 100 | 3.4* | 103 | / | 0 | -11
O=C(CSC(=S)N1CCSCC1)c1ccc(Cl)cc1 | 129* | 5.2* | 90 | 3 | -31 | 151*
O=C(OCc1nc2ccccc2s1)c1ccc(Br)o1 | 107 | 1.3 | 120 | 5 | -8 | 22
SMILES | STAT1 activator | NF-kB expr up | STAT3 act | Pf gametocyte | STAT1 inh | APP 5'UTR act
CCN(CC)C(=O)c1sc2nc(-c3ccc(OC)cc3)cn2c1C | 143* | 2.9 | 97 | 19 | -47 | 117
Cc1ccc(C2C3C(=O)N(c4ccc(C)cc4)C(=O)C3N3CCCN23)cc1 (stereo not given) | / | / | / | 8 | / | /
O=C(Nc1ccc(N2CCOCC2)c(Cl)c1)c1ccco1 | 149* | 3.4* | 84 | 9 | -52 | 113
CNC(=O)c1cc2c(s1)-c1ccccc1CC2 | 144* | 2 | 108 | 25 | -51 | 18
Cc1ccc(/C=N/NC(=S)N2CCOCC2)cc1 | 131* | 1.6 | 113 | / | -35 | 64
CCOc1ccc2nc(N3C(=O)/C(=C/c4ccccc4)NC3=S)sc2c1 | 137* | 1.9 | 110 | -14 | -41 | 37
Cc1cc(C)cc(NC(=O)N2CCN(C/C=C/c3ccccc3)CC2)c1 | 94 | 0.81 | 104 | 2 | 5 | 17
